# Measured values gathered from unrelated publications.
# Compare with care: the assays were run in different laboratories.
# UGT2B7: UDP-glucuronosyltransferase 2B7 (UGT2B7, Homo sapiens, UniProt P16662)
# KCNH2: Voltage-gated inwardly rectifying potassium channel KCNH2 (KCNH2, Homo sapiens, UniProt Q12809)
Compound,target,assay,test system,setting,measurement,value
CON=C(N)c1ccc(-c2ccc(-c3ccc(C(N)=NOC)cc3)o2)cc1,"Cytochrome P450 4F2 (Homo sapiens, UniProt P78329)","enzyme activity, substrate",,,Km,0.7 µM
C[C@@H](Cn1ccc(-c2ccc(C#N)c(Cl)c2)n1)NC(=O)c1cc([C@@H](C)O)[nH]n1,UGT2B7,"enzyme activity, inhibitor","human, liver microsomes",,IC50,> 100 µM
O=c1c2ccccc2c(Cc2ccc(Cl)cc2)nn1C1CCCNCC1 (centres unmarked),KCNH2,"ion current, inhibitor, patch clamp",HEK293,10 µM,inhibition,97%
CNC(=O)[C@@]12C[C@@H]1[C@@H](n1cnc3c(NCCc4ccc(O)c(OC)c4)nc(C#Cc4ccco4)nc31)[C@H](O)[C@@H]2O,KCNH2,"ion current, inhibitor",,10 µM,inhibition,> 50%
C=C1CC[C@@H]2[C@](C)(CO[C@@H]3O[C@H](CO)[C@@H](O)[C@H](O)[C@H]3O)CCC[C@@]2(C)[C@@H]1CCC1=CCOC1=O,UGT2B7,"enzyme activity, inhibitor",,"100 µM, pH 7.4",inhibition,42%
CN(CCC(=O)O)C(=O)c1ccc2c(c1)CC[C@@H]1[C@@H]2CC[C@]2(C)C(c3cncc(F)c3)=CC[C@@H]12,UGT2B7,"enzyme activity, inhibitor",,,IC50,> 30 µM
O=C(Nc1cccc(C(F)(F)F)c1)N1CCN(c2cccc(C(F)(F)F)c2)CC1,KCNH2,"ion current, inhibitor, patch clamp",HEK293,10 µM,inhibition,85%
C=C1CCC2C(C)(CO)C(=O)CCC2(C)C1CCC1=CCOC1=O (centres unmarked),UGT2B7,"enzyme activity, inhibitor",,,Ki,4.2 µM
CC(C)=CCCC(C)c1ccc(C)cc1 (centres unmarked),UGT2B7,"enzyme activity, inhibitor",,,IC50,> 200 µM
C=C1CC[C@@H]2[C@](C)(CO)[C@H](O)CC[C@@]2(C)[C@@H]1CCC1=CCOC1=O,UGT2B7,"enzyme activity, inhibitor",,"100 µM, pH 7.4",inhibition,95%
CC(=O)c1cc(C(=O)N[C@@H](C)Cn2ccc(-c3ccc(C#N)c(Cl)c3)n2)[nH]n1,UGT2B7,"enzyme activity, inhibitor","human, liver microsomes",,IC50,> 50 µM
